Results as given in article PMC5018462 (Brain research, 2016).
Read-outs that look alike come from different tables or passages of the source.

Legend:
[1] = Solubility during SEC isolation in aCSF; assay type: physicochemical; conditions: SEC isolation on Superdex 75 in aCSF pH 7.8
Method in brief: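 It stood 30 min–4 h at room temperature and was spun at 18,000g. Supernatant ran on a BSA-coated Superdex 75 column in aCSF at 0.5 mL min−1, A280 monitored, with fractions kept on ice.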

primary murine microglia = assay: Microglial uptake by confocal fluorescence microscopy; assay type: cell-based, murine (C57BL/6); conditions: for uptake by primary microglia, unlabeled Aβ42: immunostained with AF488-conjugated secondary antibody
Method in brief: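 Microglia in glass-bottom dishes in serum- and GM-CSF-free medium at 37 °C. Conditions: 10 µM AF488-Aβ42 over time; various concentrations for 10 min; 5 µM labeled (imaged directly) or unlabeled Aβ42 (Ab9 1:5000, NL493 secondary). Fixed in 3.7% formaldehyde, DAPI, 40X confocal at fixed settings. ImageJ gave background-corrected cell fluorescence, or integrated density per nucleus. Two or three experiments.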

[2] = particularly at physiological pH; ref Jungbauer, et al., 2009; cited from earlier work

AF488-Aβ42 monomers: Aβ42 monomers labeled at primary amines with Alexa Fluor 488 TFP ester, isolated by SEC
solubility [1]: solubility issues were not encountered
uptake by primary microglia, AF488-labeled Aβ42 (primary murine microglia; 5 µM, imaged directly): not taken up readily
internalization by microglia (confocal) (primary murine microglia; 10 µM, 37 °C, time course, 40X confocal, ImageJ quantitation): Much lower levels

AF488-N-terminal-labeled Aβ42: N-terminally AF488-labeled Aβ42 of Jungbauer et al., 2009
solubility [2]: limited solubility

unlabeled Aβ42 monomers: Aβ1–42 monomers isolated by SEC in aCSF
uptake by primary microglia, unlabeled Aβ42 (primary murine microglia; 5 µM): not taken up readily

unlabeled Aβ42 protofibrils: Aβ1–42 soluble protofibrils formed in aCSF and isolated by SEC
uptake by primary microglia, unlabeled Aβ42 (primary murine microglia; 5 µM): rapid and extensive
